Results: ChEMBL document CHEMBL1269007, “Synthesis and biological evaluation of Apogossypolone derivatives as pan-active inhibitors of antiapoptotic B-cell lymphoma/leukemia-2 (Bcl-2) family proteins” (J Med Chem, 2010)
Where “and” joins values, the source holds several entries; their conditions need not be identical. Equal entries are not always repeated. Calls of active or inactive are those of the source. The rule behind the calls is not given here.

Columns and labels:
[1] = molecular target: Apoptosis regulator Bcl-2 (Homo sapiens, UniProt P10415); assay: Displacement of FITC-Bim BH3 peptide from Bcl-2 after 10 mins by fluorescence polarization assay
Apoptosis regulator Bcl-2, sequence (P10415 whole entry): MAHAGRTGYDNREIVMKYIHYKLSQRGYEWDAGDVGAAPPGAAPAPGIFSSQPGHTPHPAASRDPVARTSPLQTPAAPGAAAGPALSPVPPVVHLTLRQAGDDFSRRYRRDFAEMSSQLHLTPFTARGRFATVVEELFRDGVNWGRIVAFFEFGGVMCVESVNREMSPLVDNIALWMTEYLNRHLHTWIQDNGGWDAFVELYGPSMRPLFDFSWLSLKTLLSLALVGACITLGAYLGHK

Bcl-2-like protein 1 [2] = molecular target: T1, Bcl-2-like protein 1 (Homo sapiens, UniProt Q07817); assay: Displacement of F-BakBH3 from Bcl-xL after 30 mins by fluorescence polarization assay
T1 sequence (Q07817 whole entry): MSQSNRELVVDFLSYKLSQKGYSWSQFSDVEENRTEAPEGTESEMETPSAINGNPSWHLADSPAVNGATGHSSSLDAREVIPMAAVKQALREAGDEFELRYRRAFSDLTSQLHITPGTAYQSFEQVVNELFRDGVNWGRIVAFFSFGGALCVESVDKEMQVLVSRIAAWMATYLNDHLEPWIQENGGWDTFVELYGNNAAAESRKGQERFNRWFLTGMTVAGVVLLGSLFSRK
Procedure, shortened: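 GST-Bcl-XL ΔTM (100 nM) preincubated with varying compound concentrations in PBS pH 7.4 for 10 min at room temperature. FITC-labelled Bak BH3 peptide (2.5 μL of 100 nM stock) then added. Polarization read at 480/535 nm after 30 min at room temperature. Wild-type and mutant Bak BH3 peptides served as plate controls. IC50 from sigmoidal dose-response fit; mean of three independent experiments ± SE.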

[3] = molecular target: Induced myeloid leukemia cell differentiation protein Mcl-1 (Homo sapiens, UniProt Q07820); assay: Displacement of FITC-Bim BH3 peptide from Mcl-1 after 10 mins by fluorescence polarization assay
Induced myeloid leukemia cell differentiation protein Mcl-1, sequence (Q07820 whole entry): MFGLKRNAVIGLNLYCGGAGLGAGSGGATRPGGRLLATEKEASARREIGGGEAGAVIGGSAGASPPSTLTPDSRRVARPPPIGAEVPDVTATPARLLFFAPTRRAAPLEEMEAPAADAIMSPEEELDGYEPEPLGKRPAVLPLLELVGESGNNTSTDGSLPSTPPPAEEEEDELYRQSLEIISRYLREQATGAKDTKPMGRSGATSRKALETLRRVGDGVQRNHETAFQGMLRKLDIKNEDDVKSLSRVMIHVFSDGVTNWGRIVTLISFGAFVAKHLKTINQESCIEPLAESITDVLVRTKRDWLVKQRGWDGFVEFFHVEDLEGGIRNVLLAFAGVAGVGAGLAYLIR

Bcl-2-like protein 1 [4] = molecular target: T1, Bcl-2-like protein 1; assay: Binding affinity Bcl-xL by isothermal titration calorimetry assay
[5] = Metabolic stability of the compound in rat microsomes after 40 mins; assay type: ADME, Microsome; details: read-out: Stability
Bcl-2-related protein A1 = molecular target: T2, Bcl-2-related protein A1 (Homo sapiens, UniProt Q16548); assay: Displacement of F-BakBH3 from Bfl-1 after 30 mins by fluorescence polarization assay
T2 sequence (Q16548 whole entry): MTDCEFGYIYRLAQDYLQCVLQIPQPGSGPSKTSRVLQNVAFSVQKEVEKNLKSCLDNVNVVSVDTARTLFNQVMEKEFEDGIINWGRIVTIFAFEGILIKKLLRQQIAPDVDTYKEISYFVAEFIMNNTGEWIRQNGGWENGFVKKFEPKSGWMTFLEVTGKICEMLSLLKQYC

Mus musculus [6] = assay: Toxicity in human Bcl2 expressing B6 transgenic BALB/c mouse assessed as mortality at 60 umol/kg, ip administered as single dose after 24 hrs; assay type: organism-based; details: in vivo
Procedure, shortened: (§1)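 Age- and sex-matched B6 Bcl2 transgenic mice (human BCL-2/IgH minigene on Balb/c background, no aggressive lymphoma yet) given a single i.p. injection of compound in 500 μL ethanol:Cremophor EL:saline 10:10:80. Controls received vehicle. Animals sacrificed at 24 h with Avertin; spleen removed and weighed.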

Mus musculus [7] = assay: Toxicity in human Bcl2 expressing B6 transgenic BALB/c mouse assessed as mortality at 30 umol/kg, ip administered as single dose after 24 hrs; assay type: organism-based; details: in vivo
Procedure, shortened: as §1

[8] = Metabolic stability of the compound in rat plasma after 40 mins; assay type: ADME, cell-free; details: read-out: Stability
Mus musculus [9] = assay: Toxicity in human PPC1 cells xenografted nude mouse assessed as mortality at 25 mg/kg, ip administered weekly 3 times; assay type: organism-based, PPC-1; parameters: dose 25 mg/kg, route intraperitoneal; details: in vivo
Procedure, shortened: (§2)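 PPC-1 flank xenografts (5×10^6 cells s.c.) in female 6-week-old nude mice, size-matched at 200 mm³, 6 per group. Compound given i.p. three times in the first week in ethanol:Cremophor EL:saline 10:10:80 (500 μL); controls got saline. Survival and body weight monitored during week 1.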

Mus musculus [10] = assay: Reduction of spleen weight in human Bcl2 expressing B6 transgenic BALB/c mouse at 30 umol/kg, ip administered as single dose after 24 hrs; assay type: functional; parameters: scale not given: the % may be the effect or the level left
Bcl-2-like protein 1 [11] = molecular target: T1, Bcl-2-like protein 1; assay: Binding affinity Bcl-xL at 200 uM by one-dimensional 1H nuclear magnetic resonance spectroscopy
Mus musculus [12] = assay: Reduction of spleen weight in ip dosed human Bcl2 expressing B6 transgenic BALB/c mouse administered as single dose after 24 hrs; assay type: functional, organism-based
Homo sapiens = organism: Homo sapiens; assay: Induction of apoptosis in human CLL after 24 hrs by annexin V-FITC and propidium iodide staining; assay type: functional
Procedure, shortened: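 Freshly isolated primary leukaemic cells from CLL patients cultured in RPMI 1640 with 10% FBS and penicillin/streptomycin with various compound concentrations for 1 day. Annexin V-FITC/propidium iodide staining read by flow cytometry; annexin-V-negative, PI-negative cells counted as viable; LD50 derived from dose-response.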

Mus musculus [13] = assay: Toxicity in human PPC1 cells xenografted nude mouse assessed as weight loss at 50 mg/kg, ip administered weekly 3 times; assay type: organism-based, PPC-1; parameters: dose 50 mg/kg, route intraperitoneal; details: in vivo
Procedure, shortened: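 Nude mice carrying subcutaneous flank xenografts (5×10^6 cells), size-matched at 200 mm³, 6 per group. Dosed intraperitoneally in ethanol:Cremophor EL:saline 10:10:80, three times in week 1, twice in week 2, once in week 3; saline controls. Body weight followed over treatment and reported as average percentage loss.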

PPC-1 [14] = assay: Antitumor activity against human PPC1 cells xenografted in nude mouse assessed as tumor regression at 50 mg/kg, ip administered weekly 3 times; assay type: functional, organism-based; parameters: dose 50 mg/kg
Procedure, shortened: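 Female 6-week-old nude mice given 5×10^6 cells in 0.2 ml PBS subcutaneously in the flank; tumours size-matched at 200 mm³, 6 mice/group. Intraperitoneal injections in ethanol:Cremophor EL:saline 10:10:80 (500 μL), three times week 1, twice week 2, once week 3; controls received saline. Caliper volume (length×width²/2) two to three times weekly; T/C% = mean treated/mean control volume.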

RS4-11 = assay: Induction of apoptosis in human RS4:11 cells expressing high level of Bcl-2 and Bcl-xL after 24 hrs by annexin V-FITC and propidium iodide staining; assay type: functional, cell-based
Mus musculus [15] = assay: Reduction of spleen weight in human Bcl2 expressing B6 transgenic BALB/c mouse at 60 umol/kg, ip administered as single dose after 24 hrs; assay type: functional; parameters: scale not given: the % may be the effect or the level left
BP3 = assay: Induction of apoptosis in human BP3 cells expressing high level of Bfl-1 and Mcl-1 after 24 hrs by annexin V-FITC and propidium iodide staining; assay type: functional, cell-based
PPC-1 [16] = assay: Antitumor activity against human PPC1 cells xenografted in nude mouse assessed as tumor regression at 50 mg/kg, ip administered 5 times measured on after 2 weeks relative to control; assay type: functional; details: route intraperitoneal
Procedure, shortened: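 Female 6-week-old nude mice injected s.c. in the flank with 5×10^6 PPC-1 cells in 0.2 ml PBS; size-matched at 200 mm³, 6 per group. Compound given i.p. in ethanol:Cremophor EL:saline 10:10:80 (500 μL), three times in week 1, twice in week 2, once in week 3; controls got saline. Caliper volume (length × width²/2) 2–3 times weekly; T/C% = mean treated volume / mean control volume.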

Mus musculus [17] = assay: Reduction of spleen weight in human Bcl2 expressing B6 transgenic BALB/c mouse at 60 umol/kg, ip administered as single dose after 24 hrs relative to control; assay type: functional; parameters: scale not given: the % may be the effect or the level left
Mus musculus [18] = assay: Toxicity in human PPC1 cells xenografted nude mouse assessed as mortality at 50 mg/kg, ip administered weekly 3 times; assay type: organism-based, PPC-1; parameters: dose 50 mg/kg, route intraperitoneal; details: in vivo
Procedure, shortened: as §2

Mus musculus [19] = assay: Toxicity in human Bcl2 expressing B6 transgenic BALB/c mouse assessed as weight loss up to 120 umol/kg, ip administered as single dose after 24 hrs; assay type: organism-based; details: in vivo
Mus musculus [20] = assay: Toxicity in human Bcl2 expressing B6 transgenic BALB/c mouse up to 120 umol/kg, ip administered as single dose after 24 hrs; assay type: organism-based; details: in vivo
Procedure, shortened: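 B6 Bcl-2 transgenic Balb/c mice, age- and sex-matched, given one intraperitoneal dose (60 or 120 μmol/kg, also 30 μmol/kg) in ethanol:Cremophor EL:saline 10:10:80, 500 μL; survival and signs of toxicity observed over 24 h before sacrifice.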

Row | Structure (SMILES) | IC50 [1] [nM] | Ki [1] [nM] | IC50 (Bcl-2-like protein 1 [2]) [nM] | Ki (Bcl-2-like protein 1 [2]) [nM] | IC50 [3] [nM] | Ki [3] [nM] | Kd (Bcl-2-like protein 1 [4]) [nM] | Ki (Bcl-2-related protein A1) [nM] | remaining at 40 min [8] [%] | Activity (Bcl-2-like protein 1 [11]) | Activity (Mus musculus [12]) | LD50 (Homo sapiens) [µM] | Activity (Mus musculus [13]) | Activity (PPC-1 [14]) | Activity (RS4-11) | Activity (Mus musculus [15]) [%] | Activity (BP3) | Activity (PPC-1 [16]) [%] | also measured
1 | CC1=C(C2=C(C)C(=O)c3c(cc(O)c(O)c3Cc3ccccc3)C2=O)C(=O)c2cc(O)c(O)c(Cc3ccccc3)c2C1=O | 290 | 190 | 340 | 230 | 240 | 160 | 450 | 430 | 95 | Active | Dose-dependent effect | – | – | – | – | – | – | – | remaining at 40 min [5]: 91%; IC50 (Bcl-2-related protein A1): 650 nM; Activity (Mus musculus [6]): Toxic; Activity (Mus musculus [7]): Non-toxic; Activity (Mus musculus [9]): Toxic; Activity (Mus musculus [10]): 86%
2 | CC1=C(C2=C(C)C(=O)c3c(cc(O)c(O)c3C(C)C)C2=O)C(=O)c2cc(O)c(O)c(C(C)C)c2C1=O | – | 250 | – | 420 | – | 430 | – | 1470 | 77 | Active | Dose-dependent effect | > 30 | 9.3% | Active | Dose-dependent effect | 20 | Dose-dependent effect | 65 | –
3 | CC1=C(C2=C(C)C(=O)c3c(cc(O)c(O)c3CCc3ccc(C)cc3)C2=O)C(=O)c2cc(O)c(O)c(CCc3ccc(C)cc3)c2C1=O | 3120 | 2080 | 3100 | 2070 | 2050 | 1370 | 2500 | – | 86 | Active | Dose-dependent effect | 10 | 5% and 6.8% | Active | Dose-dependent effect | 30 | Dose-dependent effect | 33 | Activity (Mus musculus [17]): 60%; Activity (Mus musculus [18]): Non-toxic; Activity (Homo sapiens): Dose-dependent effect; Activity (Mus musculus [19]): 5%; Activity (Mus musculus [20]): Non-toxic
